Assay results pooled from the literature.
Each line is one published result; the experiments were not run side by side.
Target: Tyrosine-protein kinase Lyn (LYN, Homo sapiens, UniProt P07948)

`CC1(C)NC(=O)c2[nH]c3c(Cl)c(Cl)ccc3c2C1C#N` (stereo not drawn) gave a ΔTm of 0.2 °C (thermal stability; DSF; 10 µM).
The remaining activity of `O=C(Nc1cnn(-c2csc(C(=O)NC3COC3)c2)c1)Nc1c(F)cccc1Cl` is reported as 95.3% (enzyme activity; inhibitor; 5 µM).
With `CNC(=O)c1cc2c(Oc3ccc(NC(=O)C4(C(=O)Nc5ccc(F)cc5)CC4)cc3)ccnc2cc1OC` the inhibition was 99% (enzyme activity; inhibitor; radiometric; 1 µM).
`CC(=O)c1c(NS(C)(=O)=O)c2cc(-c3ccc(Cl)cc3)c(-c3ccc(Cl)cc3Cl)nc2n(C)c1=O` has a remaining binding of 100% (cell-free assay; competition with immobilised ligand; 1 µM).
The remaining signal of `O=C1NC(=O)c2cc(Nc3ccc(F)cc3)c(Nc3ccc(F)cc3)cc21` is reported as 98.7% (cell-free assay; inhibitor; 0.5 µM).
`C=CC(=O)Nc1cc(Nc2nccc(Nc3cc(Cl)c(F)cc3C(C)(C)O)n2)c(OC)cc1N1CC[C@@H](N(C)C)C1` has an inhibition of 44% (enzyme activity; inhibitor; 1 µM).
With `O=c1c2ccccc2[nH]c(=S)n1CCN1CCC(=C(c2ccc(F)cc2)c2ccc(F)cc2)CC1` the remaining activity was 108% (enzyme activity; inhibitor; 0.5 µM).
`Cn1c2c(c3ccc(Cl)c(Cl)c31)C(C#N)C1(CCN(C(=O)OC(C)(C)C)CC1)NC2=O` (racemic) has a ΔTm of 0 °C (thermal stability; DSF; 10 µM).
`Cc1ccc(NC(=O)c2ccc(CN3CCN(C)CC3)cc2)cc1Nc1nccc(-c2cccnc2)n1` has an activity vs control of 59.6% (enzyme activity; inhibitor; 0.5 µM).
The remaining activity of `CCCOc1ccc(OC)c(F)c1C(=O)c1ccc(C(=O)N[C@@H]2CNC[C@H]2NC(=O)c2ccc3[nH]ncc3c2)cc1` is reported as 39% (enzyme activity; inhibitor; 10 µM).
`CCOC(=O)c1cc2cc(-c3cc(C(=O)NCc4ccc(C(=O)O)cc4)nn3C)ccc2[nH]1` has a remaining binding of 100% (cell-free assay; competition with immobilised ligand; 0.1 µM).
With `Cn1c2c(c3ccc(Cl)c(Cl)c31)C(C#N)C1(CCNCC1)NC2=O` (racemic) the ΔTm was 0.2 °C (thermal stability; DSF; 10 µM).
With `CC(C)(C)c1nc(-c2cccc(NS(=O)(=O)c3c(F)cccc3F)c2F)c(-c2ccnc(N)n2)s1` the remaining activity was 51% (enzyme activity; inhibitor; radiometric; 1 µM).
With `O=C1Nc2ccc(Cl)cc2C1=Cc1cc(Cl)c(O)c(Cl)c1` the remaining signal was 81.6% (cell-free assay; 0.5 µM).
`CNCc1ccc(-c2cc(-c3nc(-c4ccc(S(=O)(=O)C(C)C)cc4)cnc3N)on2)cc1` gave an inhibition of 13% (enzyme activity; inhibitor; 0.4 µM).
`O=C(Nc1cnn(-c2csc(C(=O)NC3COC3)c2)c1)Nc1ccccc1Cl` gave a remaining activity of 96.8% (enzyme activity; inhibitor; 5 µM).
`Cn1c2c(c3ccccc31)C(C#N)C(C)(C)NC2=O` (stereo not drawn) gave a ΔTm of 0 °C (thermal stability; DSF; 10 µM).
With `Cn1nc(C(F)(F)F)cc1-c1cnc(N2CCc3cc(S(=O)(=O)Nc4c(F)cc(Cl)cc4F)cc(N4CCCC4=O)c32)nc1` the remaining binding was 100% (cell-free assay; competition with immobilised ligand; 1 µM).
`CNC(=O)c1cc(Oc2ccc(NC(=O)Nc3ccc(Cl)c(C(F)(F)F)c3)cc2)ccn1` gave an inhibition of 96% (enzyme activity; inhibitor; 10 µM).
With `CS(=O)(=O)CCNCc1ccc(-c2ccc3ncnc(Nc4ccc(OCc5cccc(F)c5)c(Cl)c4)c3c2)o1` the remaining signal was 104% (cell-free assay; 0.5 µM).
For `CN(C)c1ncnc(-c2ccc3nc(Nc4cc(CN5CCN(C(=O)CC(F)(F)F)CC5)ccn4)[nH]c3c2)c1Cl`, the remaining binding was 94% (cell-free assay; competition with immobilised ligand; 1 µM).
The ΔTm of `Cn1c2c(c3ccc(Cl)c(Cl)c31)C(C#N)C1(CCCC1)NC2=O` (stereo not drawn) is reported as 0 °C (thermal stability; DSF; 10 µM).
The remaining binding of `CC1=C(C#N)[C@@H](c2ccc3[nH]nc(C)c3c2)C(C#N)=C(c2ccc(Cl)cc2)N1` is reported as 96.8% (cell-free assay; competition with immobilised ligand; 1 µM).
The remaining signal of `N#CCCc1ccc2c(c1)-c1[nH]c3ccc([N+](=O)[O-])cc3c1CC(=O)N2` is reported as 23% (cell-free assay; 0.5 µM).
`CC(C)c1ccc(NC(=O)c2cccs2)c(-c2nc3ccccc3[nH]c2=O)c1` gave an activity vs control of 83% (enzyme activity; inhibitor; 1 µM).
`CCN1CCC2(CC1)NC(=O)c1c(c3ccc(Cl)c(Cl)c3n1C)C2C#N` (racemic) gave a ΔTm of 0 °C (thermal stability; DSF; 10 µM).
The inhibition of `CCN(CC)CCNC(=O)c1c(C)[nH]c(/C=C2\C(=O)Nc3ccc(F)cc32)c1C` is reported as 98% (enzyme activity; inhibitor; 10 µM).
The ΔTm of `CCC1(CC)NC(=O)c2c(c3ccc(Cl)c(Cl)c3n2C)C1C#N` (stereo not drawn) is reported as -0.3 °C (thermal stability; DSF; 10 µM).
With `O=C(NC[C@@H]1[C@H]2CN(C(=O)OCc3cc(C(F)(F)F)cc(C(F)(F)F)c3)C[C@@H]12)c1ccc2[nH]nnc2c1` the remaining binding was 100% (cell-free assay; competition with immobilised ligand; 1 µM).
The remaining activity of `Nc1ncnc2occ(-c3ccc(NC(=O)Nc4cc(C(F)(F)F)ccc4F)cc3)c12` is reported as 1.4% (enzyme activity; inhibitor; 20 µM).
For `C[C@H](NC(=O)c1cnc2n1[C@](C)(Cc1ccc(C#N)cc1)C(=O)N2c1cc(Cl)c(F)c(Cl)c1)C(=O)NC1(c2ccccn2)CC1`, the remaining binding was 100% (cell-free assay; competition with immobilised ligand; 1 µM).
`Cc1ccc(Nc2nccc(N(C)c3ccc4c(C)n(C)nc4c3)n2)cc1S(N)(=O)=O` has a remaining activity of 52.1% (enzyme activity; inhibitor; 0.5 µM).
`Cc1cnc(NC2CCOCC2)nc1-n1cnc(C(=O)NC(CN)c2cc(F)cc(Cl)c2)c1` (stereo not drawn) has a remaining activity of 84% (enzyme activity; inhibitor; radiometric; 1 µM).
For `c1nc2c(Nc3ccc4c(c3)OCCO4)nc(Nc3ccc4c(c3)OCCO4)nc2[nH]1`, the activity vs control was 32% (enzyme activity; inhibitor; 10 µM).
The remaining binding of `CS(=O)(=O)c1cc(C2(NC(=O)c3cncc4c3cnn4-c3ccc(F)cc3)CC2)ccn1` is reported as 100% (cell-free assay; competition with immobilised ligand; 1 µM).
`CCN(CC)c1ccc(C2=NNC(=O)CC2C)cc1[N+](=O)[O-]` (stereo not drawn) gave a remaining activity of 114% (enzyme activity; inhibitor; 10 µM).
